In brackets after ≈: the same amount, converted by molar mass.
Assays:
Format in all cases: functional
Details in all cases: variant bovis BCG, 168 h, time 7 day
[1] = tested on: Mycobacterium tuberculosis; experiment: Antibacterial activity against Mycobacterium bovis BCG transfected with pMV261:Mt-dprE1 assessed as bacterial growth inhibition incubated for 7 days by resazurin assay
Method in brief: (§1)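 M. bovis BCG Pasteur carrying pMV261 (constitutive expression) with Mt-dprE1, Mt-dprE2 or empty vector; MIC after 7 days' exposure to compound, viability read as endogenous reductase conversion of resazurin to resorufin. INH used as control.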

[2] = tested on: Mycobacterium tuberculosis; experiment: Antibacterial activity against Mycobacterium bovis BCG transfected with pMV261:Mt-dprE2 assessed as bacterial growth inhibition incubated for 7 days by resazurin assay; method in brief: as §1
[3] = tested on: Mycobacterium tuberculosis; experiment: Antibacterial activity against wild type Mycobacterium bovis BCG assessed as bacterial growth inhibition incubated for 7 days by resazurin assay; method in brief: as §1

Compound	MIC [1]	MIC [2]	MIC [3]
O=C(Nc1sccc1C(=O)Nc1nccc(C(F)(F)F)n1)c1ccc(C(=O)N2CCCCC2)cc1	12.8 µg/mL (≈ 25.4 µM)	1.6 µg/mL (≈ 3.18 µM)	1.6 µg/mL (≈ 3.18 µM)
CCOC(=O)NC(=O)c1ccsc1NC(=O)c1ccc(C(=O)N2CCCCC2)cc1	> 1.28 µg/mL	0.32 µg/mL (≈ 0.745 µM)	0.32 µg/mL (≈ 0.745 µM)
COC(=O)NC(=O)c1ccsc1NC(=O)c1ccc(C(=O)N2CCCCC2)c(F)c1	> 1.98 µg/mL	0.25 µg/mL (≈ 0.577 µM)	
CCOC(=O)NC(=O)c1ccsc1NC(=O)c1nc2ccccc2s1	15.4 µg/mL (≈ 40.9 µM)		
CCOC(=O)NC(=O)c1ccsc1NC(=O)c1ccc(C(=O)N2CCCCC2)c(F)c1	> 0.51 µg/mL		0.064 µg/mL (≈ 0.143 µM)
COC(=O)NC(=O)c1ccsc1NC(=O)c1ccc(C(=O)N2CCCCC2)cc1	12.2 µg/mL (≈ 29.3 µM)	1.52 µg/mL (≈ 3.66 µM)	0.76 µg/mL (≈ 1.83 µM)
CCOC(=O)NC(=O)c1ccsc1NC(=O)c1ccc(C(=O)N2CCCCC2)s1	8.96 µg/mL (≈ 20.6 µM)	0.56 µg/mL (≈ 1.29 µM)	0.28 µg/mL (≈ 0.643 µM)

Reference: ChEMBL document CHEMBL4831479, “Discovery of Novel Thiophene-arylamide Derivatives as DprE1 Inhibitors with Potent Antimycobacterial Activities” (J Med Chem, 2021)
